Data from ChEMBL document CHEMBL2440067, “Novel 3-nitro-1H-1,2,4-triazole-based piperazines and 2-amino-1,3-benzothiazoles as antichagasic agents” (Bioorg Med Chem, 2013).

What was measured:
[1] = tested on: Trypanosoma brucei rhodesiense; experiment: Antimicrobial activity against blood stream form of Trypanosoma brucei rhodesiense STIB 900 after 72 hrs by Alamar blue assay; type: functional, organism-based; details: STIB 900, 72 h
Summary of the method: (§1)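 96-well plate growth-inhibition format. Targets were T. b. rhodesiense bloodstream trypomastigotes, T. cruzi Tulahuen C4 amastigotes inside L6 rat skeletal myoblasts, axenically cultured L. donovani MHOM-ET-67/L82 amastigotes, and L6 cells alone for cytotoxicity.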

[2] = Selectivity index, ratio of IC50 for rat L6 cells to IC50 for Trypanosoma cruzi Tulahuen C4 amastigotes; type: toxicity, cell-based; details: read-out: Ratio IC50
Summary of the method: (§2)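 SI is the L6 myoblast IC50 divided by the IC50 against the parasite named. IC50s come from 96-well dose-response curves, each the mean of two independent assays.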

[3] = tested on: Trypanosoma cruzi; experiment: Ratio of banznidazole IC50 to compound IC50 for Trypanosoma cruzi Tulahuen C4 amastigotes; type: functional
[4] = tested on: Leishmania donovani; experiment: Antimicrobial activity against Leishmania donovani MHOM-ET-67/L82 amastigotes after 72 hrs by Alamar blue assay; type: functional, organism-based; details: MHOM-ET-67/L82, 72 h; summary of the method: as §1
[5] = tested on: L6; experiment: Cytotoxicity against rat L6 cells after 72 hrs by Alamar blue assay; type: cell-based; details: L6, 72 h; summary of the method: as §1
[6] = tested on: Trypanosoma cruzi; experiment: Antimicrobial activity against Trypanosoma cruzi Tulahuen C4 amastigotes infected in rat L6 cells after 96 hrs by beta-galactosidase reporter gene assay; type: functional, organism-based; details: Tulahuen C4, L6, 96 h; summary of the method: as §1
[7] = Selectivity index, ratio of IC50 for rat L6 cells to IC50 for Leishmania donovani MHOM-ET-67/L82 amastigotes; type: toxicity, cell-based; details: read-out: Ratio IC50; summary of the method: as §2
[8] = Selectivity index, ratio of IC50 for rat L6 cells to IC50 for blood stream form of Trypanosoma brucei rhodesiense STIB 900; type: toxicity, cell-based; details: read-out: Ratio IC50; summary of the method: as §2
[9] = Prodrug conversion assessed as Trypanosoma brucei brucei recombinant his-tagged nitroreductase-mediated NADH oxidization by spectrophotometric analysis; type: ADME; details: isolated protein

Row | SMILES | IC50 [1] | selectivity ratio [2] | Ratio IC50 [3] | IC50 [4] | IC50 [5] | IC50 [6] | selectivity ratio [7] | selectivity ratio [8] | Drug metabolism [9]
1 | O=[N+]([O-])c1ncn(CCCN2CCN(c3ccncc3)CC2)n1 | 1.34 µM | 17.5 | 0.2 | > 315 µM | 154 µM | 8.8 µM | < 1 | 115 | 
2 | Cl.O=C(C1CC1)N1CCN(CCCn2cnc([N+](=O)[O-])n2)CC1 | 15.6 µM | 43.1 | 0.3 | > 290 µM | 203 µM | 4.7 µM | < 1 | 13 | 
3 | O=[N+]([O-])c1ncn(CCCNc2nc3ccc(Cl)cc3s2)n1 | 0.204 µM | 1720 | 26.6 | 4.49 µM | 102 µM | 0.059 µM | 22.7 | 500 | 
4 | O=[N+]([O-])c1ncn(CCCNc2nc3ccccc3s2)n1 | 0.954 µM | 287 | 3.6 | 20 µM | 162 µM | 0.566 µM | 8.1 | 170 | 
5 | O=[N+]([O-])c1ncn(CCCCNc2nc3ccc(Cl)cc3s2)n1 | 0.355 µM | 314 | 14.4 | 4.1 µM | 44.5 µM | 0.142 µM | 10.9 | 126 | 
6 | O=[N+]([O-])c1nccn1CCCNc1nc2ccc(Cl)cc2s1 | 7.61 µM | 15.3 | 0.6 | 4.27 µM | 49.5 µM | 3.23 µM | 11.6 | 6.5 | 
7 | O=[N+]([O-])c1nccn1CCCNc1nc2ccccc2s1 | 52.5 µM | 36.1 | 0.4 | 11.4 µM | 176 µM | 4.88 µM | 15.4 | 3.4 | 
8 | O=[N+]([O-])c1nccn1CCCCNc1nc2ccc(Cl)cc2s1 | 3.87 µM | 24.6 | 1.2 | 7.3 µM | 43 µM | 1.75 µM | 5.5 | 11.1 | 
9 | Cl.Cl.O=[N+]([O-])c1ncn(CCCN2CCN(Cc3ccc(C(F)(F)F)cc3)CC2)n1 |  |  | 4.6 |  |  |  |  |  | 420 nmol/min/mg
10 | Cl.Cl.O=[N+]([O-])c1ncn(CCCCN2CCN(Cc3ccc(C(F)(F)F)cc3)CC2)n1 |  |  | 3.8 |  |  |  |  |  | 364 nmol/min/mg
11 | Cl.Cl.O=[N+]([O-])c1ncn(CCCN2CCN(c3ccc(C(F)(F)F)cc3)CC2)n1 |  |  | 39.2 |  |  |  |  |  | 788 nmol/min/mg
12 | Cl.Cl.Cl.Cl.O=[N+]([O-])c1ncn(CCCN2CCN(Cc3ccc(Cl)c(Cl)c3)CC2)n1 | 0.78 µM | 117 | 7.1 | 23.9 µM | 33.5 µM | 0.286 µM | 1.4 | 42.9 | 
13 | Cc1ccc(N2CCN(CCCn3cnc([N+](=O)[O-])n3)CC2)cc1.Cl.Cl | 23.9 µM | 289 | 3.7 | 173 µM | 121 µM | 0.419 µM | < 1 | 5.1 | 
14 | Cl.Cl.N#Cc1ccccc1N1CCN(CCCn2cnc([N+](=O)[O-])n2)CC1 | 10.5 µM | 137 | 2.5 | 180 µM | 113 µM | 0.828 µM | < 1 | 10.8 | 
15 | COc1ccc(N2CCN(CCCn3cnc([N+](=O)[O-])n3)CC2)cc1.Cl.Cl | 35.6 µM | 224 | 2.8 | > 239 µM | 125 µM | 0.556 µM | < 1 | 3.5 | 
16 | COc1ccc(N2CCN(CCCn3ccnc3[N+](=O)[O-])CC2)cc1.Cl.Cl | 62.4 µM | 4 | 0.1 | 186 µM | 137 µM | 34.4 µM | < 1 | 2.2 | 
17 | Cl.Cl.Cl.Cl.O=[N+]([O-])c1nccn1CCCN1CCN(Cc2ccc(Cl)c(Cl)c2)CC1 | 10.7 µM | 8.4 | 0.2 | 150 µM | 79.2 µM | 9.4 µM | < 1 | 7.4 | 
18 | Cl.Cl.O=[N+]([O-])c1ncn(CCCN2CCN(c3ncccn3)CC2)n1 | 49.6 µM | 152 | 0.9 | > 100 µM | > 100 µM | 1.68 µM | 1 | 5.2 | 
19 | Cl.Cl.O=[N+]([O-])c1ncn(CCCN2CCN(c3ccccn3)CC2)n1 | 35.6 µM | 180 | 1.9 | > 315 µM | 153 µM | 0.848 µM | < 1 | 4.3 | 
20 | Cl.Cl.Cl.Cl.O=[N+]([O-])c1ncn(CCCN2CCN(c3ccc(Cl)c(Cl)c3)CC2)n1 | 0.231 µM | 868 | 32.7 | 11.3 µM | 41.7 µM | 0.048 µM | 3.7 | 180 | 
21 | O=C(Cn1ccnc1[N+](=O)[O-])NCc1ccccc1 [BENZNIDAZOLE] |  |  |  |  |  |  |  |  | 218 nmol/min/mg
22 | CC1CS(=O)(=O)CCN1/N=C/c1ccc([N+](=O)[O-])o1 (centres undefined) [NIFURTIMOX] |  |  |  |  |  |  |  |  | 74 nmol/min/mg
